The structures appear in SMILES notation.

Data set [1] can be described thus: Solubility (in 0.1 N HCl). The format is physicochemical. Conditions: read-out: S. The essentials:
(§1)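 Solubility was measured either from HPLC peak areas at equilibrium or by a conventional weight-per-volume method. All solutions were held for 24 h before measurement.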

In data set [2] the test system is Escherichia coli. Description: In vitro antibacterial activity against gram negative Escherichia coli Vogel. The format is functional.
The subject of data set [3] is Staphylococcus aureus. Description: In vitro antibacterial activity against gram positive Staphylococcus aureus UC76. The format is functional.
Data set [4] deals with Escherichia coli. Briefly: In vivo potency against acute systemic infection in mouse caused by Escherichia coli Vogel on oral administration by gavage. The format is functional. Conditions: read-out: PD50. Summed up:
(§2)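 Acute systemic mouse infection. A single oral dose was given by gavage at the time of challenge. Potency is reported as the median protective dose (PD50, mg/kg), determined by earlier published methods.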

Data set [5] concerns the target DNA gyrase (Escherichia coli) (UniProt P0AES6+P0AES4). Briefly: In vitro concentration inhibiting DNA gyrase induced cleavage in Escherichia coli H560. The format is functional. Summed up:
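DNA gyrase test run as described in earlier work. The value is the drug concentration (µg/mL) needed to cause DNA cleavage.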

The subject of data set [6] is Pseudomonas aeruginosa. Briefly: In vitro antibacterial activity against gram negative Pseudomonas aeruginosa UI-18. The format is functional.
The nature of data set [7]: Solubility (at pH 4). The format is physicochemical. Conditions: buffer, read-out: S. Summed up:
as §1

The subject of a further data set is Enterococcus faecalis. Description: In vitro antibacterial activity against gram positive Enterococcus faecalis MGH-2. The format is functional.
Data set [8] relates to Streptococcus pneumoniae. Briefly: In vivo potency against acute systemic infection in mouse caused by Streptococcus pneumoniae SV-1 on oral administration by gavage. Conditions: read-out: PD50. The format is functional. Summed up: as §2
In data set [9] the test system is Klebsiella pneumoniae. Description: In vitro antibacterial activity against gram negative Klebsiella pneumoniae MGH-2. The format is functional.
Data set [10] has as its system Mus musculus. Description: In vivo potency against acute systemic infection in mouse caused by Streptococcus pyogenes C-203 on subcutaneous injection. The format is functional. Conditions: sc, read-out: PD50. The essentials: (§3)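 Acute systemic mouse infection. A single subcutaneous dose was injected at the time of challenge. Potency is reported as the median protective dose (PD50, mg/kg), determined by earlier published methods.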

Data set [11] relates to Streptococcus pneumoniae. Description: In vivo potency against acute systemic infection in mouse caused by Streptococcus pneumoniae SV-1 on subcutaneous injection. The format is functional. Conditions: sc, read-out: PD50. The essentials:
as §3

Data set [12] deals with Mus musculus. Briefly: In vivo potency against acute systemic infection in mouse caused by Streptococcus pyogenes C-203 on oral administration by gavage. The format is functional. Conditions: read-out: PD50. The essentials:
as §2

A short description of data set [13]: Aqueous solubility. Conditions: water (aqueous); read-out: S. The format is physicochemical. Summed up: as §1
For data set [14], the system named is Staphylococcus aureus. Briefly: In vitro antibacterial activity against gram positive Staphylococcus aureus H-228. The format is functional.
Another data set concerns Streptococcus pyogenes. Description: In vitro antibacterial activity against gram positive Streptococcus pyogenes C-203. The format is functional.
In another data set the test system is Providencia rettgeri. Briefly: In vitro antibacterial activity against gram negative Providencia rettgeri M-1771. The format is functional.
The nature of data set [15]: Solubility (at pH 7.4). The format is physicochemical. Conditions: buffer, read-out: S. Summed up: as §1
In data set [16] the test system is Streptococcus pneumoniae. Briefly: In vitro antibacterial activity against gram positive Streptococcus pneumoniae SV-1. The format is functional.
Data set [17] has as its system Enterobacter cloacae. Description: In vitro antibacterial activity against gram negative Enterobacter cloacae MA 2646. The format is functional.
Data set [18] concerns Escherichia coli. Description: In vivo potency against acute systemic infection in mouse caused by Escherichia coli vogel on subcutaneous injection. The format is functional. Conditions: sc, read-out: PD50. Summed up:
as §3

In data set [19] the test system is Mus musculus. Description: In vivo potency against acute systemic infection in mouse caused by Escherichia coli vogel on oral administration by gavage. The format is functional. Conditions: read-out: PD50. Summed up: as §2
The subject of data set [20] is Pseudomonas aeruginosa. Description: In vitro antibacterial activity against gram negative Pseudomonas aeruginosa. UI-18. The format is functional.
Data set [21] has as its system Klebsiella pneumoniae. Description: In vitro antibacterial activity against gram negative Klebsiella pneumoniae. MGH-2. The format is functional.
Data set [22] concerns Enterobacter cloacae. Description: In vitro antibacterial activity against gram negative Enterobacter cloacae MA 2646. The format is functional.
In data set [23] the test system is Escherichia coli. Briefly: In vitro antibacterial activity against gram negative Escherichia coli vogel. The format is functional.
For data set [24], the system named is Mus musculus. Briefly: In vivo potency against acute systemic infection in mouse caused by Escherichia coli vogel on subcutaneous injection. Conditions: sc, read-out: PD50. The format is functional. The essentials: as §3
Data set [25] concerns Mus musculus. Briefly: In vivo potency against acute systemic infection in mouse caused by Escherichia coli Vogel on oral administration by gavage. The format is functional. Conditions: read-out: PD50. Summed up:
as §2

For data set [26], the system named is DNA gyrase (Escherichia coli). Briefly: In vitro concentration inhibiting DNA gyrase induced cleavage in Escherichia coli H560.
Data set [27] has as its system Mus musculus. Briefly: In vivo potency against acute systemic infection in mouse caused by Escherichia coli Vogel on subcutaneous injection. The format is functional. Conditions: sc, read-out: PD50. Summed up: as §3
For data set [28], the system named is Mus musculus. Briefly: In vivo potency against acute systemic infection in mouse caused by Streptococcus pneumoniae SV-1 on oral administration by gavage. The format is functional. Conditions: read-out: PD50. The essentials: as §2

Regarding `Cl.Nc1c(F)c(N2CC[C@@H](N)C2)c(F)c2c1c(=O)c(C(=O)O)cn2C1CC1.O`, the solubility in data set [1] is 200 µg/mL; in data set [7] it was 2600 µg/mL; in data set [13], 2800 µg/mL; in data set [15] it was 40 µg/mL. For the same compound, the MIC (commonly the lowest concentration found to suppress growth) in the data set with Escherichia coli [2] was 0.013 µg/mL; in the data set on Staphylococcus aureus [3], 0.006 µg/mL; in the data set on Pseudomonas aeruginosa [6], 0.02 µg/mL; in the data set with Enterococcus faecalis, 0.05 µg/mL; against Klebsiella pneumoniae [9], 0.025 µg/mL; against Staphylococcus aureus [14] it was 0.025 µg/mL. For the same compound, the MIC against Streptococcus pyogenes was determined as 0.025 µg/mL; in the data set with Providencia rettgeri, 0.05 µg/mL; in the data set on Streptococcus pneumoniae [16], 0.003 µg/mL; against Enterobacter cloacae [17] it was 0.013 µg/mL. The ED50 amounted to 1.7 mg/kg in the data set with Escherichia coli [4]; 15 mg/kg in the data set with Streptococcus pneumoniae [8]; 7.5 mg/kg in the data set with Mus musculus [10]; 3.5 mg/kg with Streptococcus pneumoniae [11]; 12 mg/kg in the data set with Mus musculus [12]; 0.3 mg/kg with Escherichia coli [18]. For the same compound, in data set [5], the Cleavage came out at 0.1 µg/mL.
With `CC(C)[C@H](N)C(=O)NC1CCN(c2nc3c(cc2F)c(=O)c(C(=O)O)cn3C2CC2)C1.Cl.O` (stereo not given in full), the solubility is over 200000 µg/mL in data set [1], over 200000 µg/mL in data set [7], over 200000 µg/mL in data set [13] and 80 µg/mL in data set [15]. The ED50 in the data set on Mus musculus [19] is 3 mg/kg; in the data set on Mus musculus [10] it was 27 mg/kg; in the data set with Mus musculus [12], 76 mg/kg; in the data set on Mus musculus [24], 0.6 mg/kg. In addition, the MIC with Staphylococcus aureus [3] came out at 0.4 µg/mL; against Pseudomonas aeruginosa [20], 3.1 µg/mL; against Enterococcus faecalis, 1.6 µg/mL; with Klebsiella pneumoniae [21], 1.6 µg/mL; in the data set on Staphylococcus aureus [14], 1.6 µg/mL; in the data set on Streptococcus pyogenes, 1.6 µg/mL. In addition, the MIC against Enterobacter cloacae [22] worked out at 0.4 µg/mL; against Providencia rettgeri, 1.6 µg/mL; against Streptococcus pneumoniae [16], 1.6 µg/mL; against Escherichia coli [23] it was 0.4 µg/mL.
In the case of `Cl.N[C@H]1CCN(c2c(F)cc3c(=O)c(C(=O)O)cn(C4CC4)c3c2F)C1.O`, the MIC against Escherichia coli [2] came out at 0.006 µg/mL; with Staphylococcus aureus [3], 0.003 µg/mL; against Pseudomonas aeruginosa [6] it was 0.025 µg/mL; against Enterococcus faecalis, 0.025 µg/mL; with Klebsiella pneumoniae [21], 0.003 µg/mL; in the data set with Staphylococcus aureus [14], 0.013 µg/mL. For the same compound, the minimal inhibitory concentration (MIC) with Streptococcus pyogenes was 0.013 µg/mL; in the data set on Enterobacter cloacae [22], 0.013 µg/mL; against Providencia rettgeri, 0.006 µg/mL; with Streptococcus pneumoniae [16] it was 0.013 µg/mL. The ED50 in the data set with Mus musculus [25] was determined as 1 mg/kg; in the data set on Mus musculus [27], 0.2 mg/kg; in the data set on Mus musculus [28] it was 15 mg/kg; in the data set on Streptococcus pneumoniae [11], 7 mg/kg. In data set [26], the Cleavage is 0.1 µg/mL. Further, the solubility in data set [13] was 17000 µg/mL.

(Values after ChEMBL document CHEMBL1126036, “Quinolone antibacterial agents. Synthesis and structure-activity relationships of a series of amino acid prodrugs of racemic and chiral 7-(3-amino-1-pyrrolidinyl)quinolones. Highly soluble quinolone prodrugs with in vivo pseudomonas activity” (J Med Chem, 1992).)
